Assay results from different studies.
Cell line: UACC-257
Observed: cell growth or viability

| Structure (SMILES) | test | setting | quantity | value |
| --- | --- | --- | --- | --- |
| COc1ccc(C(=O)/C=C/c2cc3c(cc2Br)OCO3)cc1S(N)(=O)=O | SRB | 10 µM | inhibition | 36% |
| O=C1NCCc2[nH]c(-c3ccncc3)cc21 | – | – | IC50 | > 10000 nM |
| NC(=O)c1cc(Cl)ccc1NC(=O)COc1ccccc1 | – | – | GI50 | > 100000 nM |
| COc1cc(-c2ccc(-c3ccc(C(=N)N)nc3)s2)cc(OC)c1OC | SRB | – | GI50 | 2150 nM |
| COc1ccc(C2=Nn3c(NN=C4C(=O)Nc5ccc(Cl)cc54)nnc3SC2)cc1 | SRB | 10 µM | inhibition | 27% |
| COc1ccc(C(=O)/C=C/c2cccc(Cl)c2Cl)cc1S(N)(=O)=O | SRB | 10 µM | inhibition | 65% |
| O=C1NC(=NCc2cccs2)S/C1=C\c1ccc2ncccc2c1 | – | – | IC50 | > 10000 nM |
| O=C1Nc2ccccc2C1=NNc1nnc2n1N=C(c1ccccc1)CS2 | SRB | 10 µM | inhibition | 11% |
| COc1ccc(-c2ccc(-c3ccc(C(=N)N)nc3)s2)cc1Cl | SRB | – | GI50 | 1880 nM |
